Assay results reported in ChEMBL document CHEMBL1152495, “Synthesis and antimicrobial studies of novel methylene bridged benzisoxazolyl imidazo[2,1-b][1,3,4]thiadiazole derivatives” (2009).
Converted amounts (≈) assume the structure as drawn.

Key:
Type in all cases: functional
Bacillus subtilis [1] = assay: Antibacterial activity against Bacillus subtilis ATCC 6633 at 100 ug/ml after 24 hrs by agar well diffusion method; conditions: ATCC 6633, 24 h, read-out: IZ
How it was run: (§1)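 Agar well diffusion on Mueller Hinton agar (20 mL per dish), seeded homogeneously with liquid bacterial culture by spread plating. Samples loaded directly into wells, dimethylformamide as solvent control, ampicillin as reference drug. Plates incubated at 37 °C for 24 h. All determinations done in triplicate.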

Staphylococcus aureus [2] = assay: Antibacterial activity against Staphylococcus aureus ATCC 25923 at 100 ug/ml after 24 hrs by agar well diffusion method; conditions: ATCC 25923, 24 h, read-out: IZ; how it was run: as §1
Escherichia coli [3] = assay: Antibacterial activity against Escherichia coli ATCC 35218 after 24 hrs by agar well diffusion method; conditions: ATCC 35218, 24 h; how it was run: as §1
Escherichia coli [4] = assay: Antibacterial activity against Escherichia coli ATCC 35218 at 100 ug/ml after 24 hrs by agar well diffusion method; conditions: ATCC 35218, 24 h, read-out: IZ; how it was run: as §1
Bacillus subtilis [5] = assay: Antibacterial activity against Bacillus subtilis ATCC 6633 after 24 hrs by agar well diffusion method; conditions: ATCC 6633, 24 h; how it was run: as §1
Staphylococcus aureus [6] = assay: Antibacterial activity against Staphylococcus aureus ATCC 25923 after 24 hrs by agar well diffusion method; conditions: ATCC 25923, 24 h; how it was run: as §1
Pseudomonas aeruginosa [7] = assay: Antibacterial activity against Pseudomonas aeruginosa ATCC 10145 after 24 hrs by agar well diffusion method; conditions: ATCC 10145, 24 h; how it was run: as §1
Aspergillus fumigatus [8] = assay: Antifungal activity against Aspergillus fumigatus at 100 ug/ml after 72 hrs by agar well diffusion method; conditions: read-out: IZ
How it was run: (§2)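 Fungi grown on Potato Dextrose Agar (20 mL per dish), seeded homogeneously with liquid culture by spread plating. Samples loaded directly into agar wells, with dimethylformamide as solvent control and clotrimazole as reference drug. Plates incubated at 25 °C for 72 h, triplicate determinations.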

Candida albicans [9] = assay: Antifungal activity against Candida albicans after 72 hrs by agar well diffusion method; how it was run: as §2
Aspergillus fumigatus [10] = assay: Antifungal activity against Aspergillus fumigatus after 72 hrs by agar well diffusion method; how it was run: as §2
Pseudomonas aeruginosa [11] = assay: Antibacterial activity against Pseudomonas aeruginosa ATCC 10145 at 100 ug/ml after 24 hrs by agar well diffusion method; conditions: ATCC 10145, 24 h, read-out: IZ; how it was run: as §1
Candida albicans [12] = assay: Antifungal activity against Candida albicans at 100 ug/ml after 72 hrs by agar well diffusion method; conditions: read-out: IZ; how it was run: as §2

Row | SMILES | zone of inhibition at 100 µg/mL (Bacillus subtilis [1]) [mm] | zone of inhibition at 100 µg/mL (Staphylococcus aureus [2]) [mm] | MIC (Escherichia coli [3]) [µg/mL] | zone of inhibition at 100 µg/mL (Escherichia coli [4]) [mm] | MIC (Bacillus subtilis [5]) [µg/mL] | MIC (Staphylococcus aureus [6]) [µg/mL] | MIC (Pseudomonas aeruginosa [7]) [µg/mL] | zone of inhibition at 100 µg/mL (Aspergillus fumigatus [8]) [mm] | MIC (Candida albicans [9]) [µg/mL] | MIC (Aspergillus fumigatus [10]) [µg/mL] | zone of inhibition at 100 µg/mL (Pseudomonas aeruginosa [11]) [mm] | zone of inhibition at 100 µg/mL (Candida albicans [12]) [mm]
1 | N#CSc1c(-c2ccc(Cl)cc2)nc2sc(Cc3noc4ccccc34)nn12 | 17 | 18 | 2 (≈ 4.72 µM) | 16 | 1 (≈ 2.36 µM) | 1 (≈ 2.36 µM) | 1.5 (≈ 3.54 µM) | 11 | 3 (≈ 7.08 µM) | 4 (≈ 9.44 µM) | 19 | 15
2 | N#CSc1c(-c2ccc([N+](=O)[O-])cc2)nc2sc(Cc3noc4ccccc34)nn12 | 8 | 9 | 4 (≈ 9.21 µM) | 7 | 2.5 (≈ 5.75 µM) | 2 (≈ 4.6 µM) | 3 (≈ 6.91 µM) | 9 | 3.5 (≈ 8.06 µM) | 3.5 (≈ 8.06 µM) | 10 | 11
3 | COc1ccc(-c2nc3sc(Cc4noc5ccccc45)nn3c2SC#N)cc1 | 15 | 9 | 3 (≈ 7.15 µM) | 13 | 1 (≈ 2.38 µM) | 2 (≈ 4.77 µM) | 1.5 (≈ 3.58 µM) | 16 | 2.5 (≈ 5.96 µM) | 2.5 (≈ 5.96 µM) | 19 | 20
4 | N#CSc1c(-c2ccccc2)nc2sc(Cc3noc4ccccc34)nn12 | 14 | 16 | 3 (≈ 7.7 µM) | 12 | 1.5 (≈ 3.85 µM) | 1.5 (≈ 3.85 µM) | 2 (≈ 5.14 µM) | 15 | 3.5 (≈ 8.99 µM) | 2.5 (≈ 6.42 µM) | 17 | 12
5 | N#CSc1c(-c2ccc(Br)cc2)nc2sc(Cc3noc4ccccc34)nn12 | 14 | 12 | 2 (≈ 4.27 µM) | 15 | 2 (≈ 4.27 µM) | 1.5 (≈ 3.2 µM) | 2 (≈ 4.27 µM) | 12 | 3 (≈ 6.41 µM) | 4 (≈ 8.54 µM) | 18 | 14
6 | N#CSc1c(-c2cc3ccccc3oc2=O)nc2sc(Cc3noc4ccccc34)nn12 | 15 | 14 | 3.5 (≈ 7.65 µM) | 14 | 1 (≈ 2.19 µM) | 1.5 (≈ 3.28 µM) | 2 (≈ 4.37 µM) | 19 | 3.5 (≈ 7.65 µM) | 2 (≈ 4.37 µM) | 16 | 12
